# According to ChEMBL document CHEMBL1135197, “The synthesis and biological evaluation of a series of potent dual inhibitors of farnesyl and geranyl-Geranyl protein transferases” (Bioorg Med Chem Lett, 2002):
# Where “and” joins values, the source holds several entries; their conditions need not be identical. Equal values may be shown once.
# Experiments:
# [1] = target: T1, Protein farnesyltransferase (Homo sapiens, UniProt P49354+P49356); experiment: The concentration required to displace 50% of a highly potent radiolabeled FPTase inhibitor; format: protein-complex assay
# [2] = target: T1, Protein farnesyltransferase; experiment: Inhibitor of Farnesyl protein transferase (FTPase) required to reduce radiolabel [1-3H] incorporation by 50%; format: protein-complex assay
# Outline: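 Purified recombinant FPTase transfers [1-3H]FPP onto a recombinant protein substrate carrying the K-ras C-terminus. IC50 is the inhibitor concentration that lowers radiolabel incorporation by 50% relative to uninhibited controls. Values are the mean of at least two determinations.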
# [3] = target: T2, Geranylgeranyl transferase type I (Homo sapiens, UniProt P49354+P53609); experiment: (§1) Inhibition of [1-3H]-GGPP incorporation into biotinylated K4B-Ras peptide by geranylgeranyl transferase in the presence of 5 mM ATP; format: protein-complex assay
# Outline: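 Scintillation proximity assay: GGPTase reaction of [1-3H]GGPP with a biotinylated peptide of the K4B-Ras C-terminus at several inhibitor concentrations. IC50 is the concentration cutting radiolabel incorporation by 50% relative to uninhibited controls. Values are the mean of at least two determinations.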
# [4] = target: T1, Protein farnesyltransferase; experiment: Displacement of radiolabeled farnesyl transferase inhibitor; format: protein-complex assay
# [5] = target: T1, Protein farnesyltransferase; experiment: Inhibition of Farnesyl protein transferase radiolabel [1-3H] incorporation; format: protein-complex assay
# [6] = target: T2, Geranylgeranyl transferase type I; experiment: Inhibition of geranylgeranylation of C-terminal CAAX sequence of Rap 1a in PSN-1 cells; format: functional, cell-based
# Outline: (§2)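 PSN-1 cells; the read-out is inhibition of geranylgeranylation at the C-terminal CAAX sequence of Rap 1a, reported as EC50. Values are the mean of at least two determinations.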
# [7] = target: T2, Geranylgeranyl transferase type I; experiment: as §1; format: protein-complex assay; remark: listed apart in the source
# Outline: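 Scintillation proximity assay: GGPTase reaction of [1-3H]GGPP with a biotinylated peptide of the K4B-Ras C-terminus at several inhibitor concentrations. Values are the mean of at least two determinations.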
# [8] = target: T2, Geranylgeranyl transferase type I; experiment: Inhibition of geranylgeranylation of the C-terminal CAAX sequence of Rap 1a in PSN-1 cells; format: functional, cell-based; outline: as §2
IC50 [1],IC50 [2] [nM],IC50 [3] [nM],IC50 [4] [nM],IC50 [5] [nM],EC50 [6] [nM],IC50 [7] [nM],EC50 [8] [nM],Structure (SMILES)
7.95 nM,6.8,0.68,,,,,,N#Cc1ccc(Cn2cncc2CN2CCN(C(=O)OCc3ccccc3Cl)CC2)cc1
1.13 nM,1.5,80,,,,,,CCOc1ccccc1COC(=O)N1CCN(Cc2cnc(C)n2Cc2ccc(C#N)cc2)CC1
4 nM and 27 nM,3.1,0.84,,,,,,COc1ccccc1COC(=O)N1CCN(Cc2cncn2Cc2ccc(C#N)cc2)CC1
62.9 nM,6.4,,,,,9.1,,Cc1ccccc1COC(=O)N1CCN(Cc2cncn2Cc2ccc(C#N)cc2)CC1
4.52 nM,1.6,0.32,,,,,71,CCOc1ccccc1COC(=O)N1CCN(Cc2cncn2Cc2ccc(C#N)cc2)CC1
12.1 nM,13.4,74,,,,,,N#Cc1ccc(Cn2cncc2CN2CCN(C(=O)OCc3cccc(OC(F)(F)F)c3)CC2)cc1
,19,789,,,,,,Cc1ncc(CN2CCN(C(=O)OCc3ccccc3)CC2)n1Cc1ccc(C#N)cc1

# More lines, now with the values behind:
Structure (SMILES),IC50 [1],IC50 [2] [nM],IC50 [3] [nM],IC50 [4] [nM],IC50 [5] [nM],EC50 [6] [nM],IC50 [7] [nM],EC50 [8] [nM]
N#Cc1ccc(Cn2cncc2CN2CCN(C(=O)OCc3ccc4c(c3)OCO4)CC2)cc1,,102,121,,,,,
Cc1ncc(CN2CCN(C(=O)OCc3ccccc3OC(F)(F)F)CC2)n1Cc1ccc(C#N)cc1,,,,0.34,0.33,660,53,
Cc1cccc(COC(=O)N2CCN(Cc3cncn3Cc3ccc(C#N)cc3)CC2)c1,166 nM,34,76,,,,,
CS(=O)(=O)c1ccccc1COC(=O)N1CCN(Cc2cncn2Cc2ccc(C#N)cc2)CC1,,99,18,,,,,
COc1ncccc1COC(=O)N1CCN(Cc2cncn2Cc2ccc(C#N)cc2)CC1,13 nM,18,48,,,,,
N#Cc1ccc(Cn2cncc2CN2CCN(C(=O)OCc3cccc4c3OCO4)CC2)cc1,10.9 nM,15.5,19.8,,,,,
CCOc1ncccc1COC(=O)N1CCN(Cc2cncn2Cc2ccc(C#N)cc2)CC1,8.67 nM,5,8.7,,,,,
N#Cc1ccc(Cn2cncc2CN2CCN(C(=O)OCc3ccccc3CC(F)(F)F)CC2)cc1,0.85 nM,2.5,4.82,,,,,50
COCc1ccccc1COC(=O)N1CCN(Cc2cncn2Cc2ccc(C#N)cc2)CC1,9.1 nM,6.1,0.32,,,,,
N#Cc1ccc(Cn2cncc2CN2CCN(C(=O)OCc3ccccc3OC(F)(F)F)CC2)cc1,2.2 nM,0.36,0.16,,,,,18
COCc1ccccc1COC(=O)N1CCN(Cc2cnc(C)n2Cc2ccc(C#N)cc2)CC1,,,,3.17,17,680,178,
